Assay results as given in ChEMBL document CHEMBL4266020, “Design, Synthesis, and Antifibrosis Activity in Liver of Nonsecosteroidal Vitamin D Receptor Agonists with Phenyl-pyrrolyl Pentane Skeleton” (J Med Chem, 2018).
Active and inactive are the calls of the source. No cut-off for these calls is given here.

Assays:
[1] = target: T1, Vitamin D3 receptor (Homo sapiens) (UniProt P11473); test: Agonist activity at VDR in human LX2 cells assessed as inhibition of TGFbeta1-induced collagen-1 synthesis at 100 nM after 24 hrs by ELISA relative to 1,25(OH)2D3
T1 sequence (whole entry): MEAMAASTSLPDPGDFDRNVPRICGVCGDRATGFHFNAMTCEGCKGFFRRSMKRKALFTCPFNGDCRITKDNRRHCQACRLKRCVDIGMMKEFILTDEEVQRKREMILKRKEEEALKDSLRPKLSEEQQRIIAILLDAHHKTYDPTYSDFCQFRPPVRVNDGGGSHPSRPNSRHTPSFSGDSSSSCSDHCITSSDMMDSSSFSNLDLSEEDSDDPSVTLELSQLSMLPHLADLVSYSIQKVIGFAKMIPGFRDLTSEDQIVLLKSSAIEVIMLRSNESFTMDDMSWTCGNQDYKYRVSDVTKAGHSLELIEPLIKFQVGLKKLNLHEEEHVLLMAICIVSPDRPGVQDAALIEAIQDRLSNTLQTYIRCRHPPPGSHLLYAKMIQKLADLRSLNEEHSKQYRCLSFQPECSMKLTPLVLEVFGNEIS

[2] = target: T1, Vitamin D3 receptor (Homo sapiens); test: Transactivation of VDR in human LX2 cells assessed as inhibition of TGFbeta1-induced ACTA2 mRNA expression at 100 nM after 24 hrs by Q-PCR analysis; type: cell-based
Procedure, shortened: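 LX-2 cells cultured with 100 nM compound for 24 h. ACTA2 mRNA measured by SYBR Green Q-PCR, normalized to U36B4 (human internal control).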

[3] = target: T1, Vitamin D3 receptor (Homo sapiens); test: Transactivation of VDR (unknown origin) expressed in HEK293 cells co-transfected with human RXRalpha after 24 hrs by dual luciferase reporter gene assay; type: cell-based
Procedure, shortened: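 HEK293 cells at 85-90% confluence transfected per well with 140 ng TK-SPP×3-Luc reporter, 20 ng pCMX-Renilla, 30 ng pENTER-CMV-hRXRα and 100 ng pCMX-VDR. Compounds added 8 h after transfection. Dual-luciferase assay run 24 h later, firefly normalized to Renilla, three experiments.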

[4] = target: T1, Vitamin D3 receptor (Homo sapiens); test: Binding affinity to VDR ligand binding domain (unknown origin) at 100 nM by fluorescence polarization assay relative to 1,25(OH)2D3
Mus musculus [5] = test: Antifibrotic activity in C57BL/6J mouse model of CCl4-induced liver fibrosis assessed as reduction in hydroxyproline levels in liver at 20 ug/kg, po administered 5 times a week via gavage measured at 72 hrs post final CCl4 injection; type: functional, organism-based
Procedure, shortened: (§1)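 Same CCl4 mouse model (n=5; 0.5 mL/kg IP in corn oil, 3×/week for 4 weeks; 20 µg/kg oral gavage 5×/week from day 20; sacrifice 72 h after last CCl4). Livers fixed in 4% paraformaldehyde for 24 h, paraffin-embedded, and cut into 5 µm sections. Sections stained with H&E (×100) or Masson's trichrome (×200). Hydroxyproline measured by kit.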

Mus musculus [6] = test: Hepatoprotective activity against CCL4-induced liver damage in C57BL/6J mouse assessed as reduction in serum ALT levels at 20 ug/kg, po administered 5 times a week via gavage measured at 72 hrs post final CCl4 injection; type: functional, organism-based
Procedure, shortened: (§2)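 Same CCl4 mouse model (n=5; 0.5 mL/kg IP, 3×/week for 4 weeks; 20 µg/kg gavage 5×/week from day 20; sacrifice 72 h after last CCl4). Serum obtained by centrifugation at 3000 rpm for 15 min at 4°C. ALT, AST, TBA and calcium measured with commercial kits. Mean ± SD.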

Mus musculus [7] = test: Hepatoprotective activity against CCL4-induced liver damage in C57BL/6J mouse assessed as reduction in serum AST levels at 20 ug/kg, po administered 5 times a week via gavage measured at 72 hrs post final CCl4 injection; type: functional, organism-based
Procedure, shortened: as §2

Mus musculus [8] = test: Hepatoprotective activity against CCL4-induced liver damage in C57BL/6J mouse assessed as reduction in serum TBA levels at 20 ug/kg, po administered 5 times a week via gavage measured at 72 hrs post final CCl4 injection; type: functional, organism-based
Procedure, shortened: as §2

[9] = target: T1, Vitamin D3 receptor (Homo sapiens); test: Transactivation of VDR in human LX2 cells assessed as inhibition of TGFbeta1-induced alpha-SMA protein levels at 100 nM after 24 hrs by Western blot analysis; type: cell-based
Procedure, shortened: (§3)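 LX-2 cells cultured 24 h with 100 nM compound in TGFβ1-treated cells. Proteins separated on 10% SDS-PAGE, transferred to PVDF, and α-SMA or collagen I bands detected by infrared scanning.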

[10] = target: T1, Vitamin D3 receptor (Homo sapiens); test: Transactivation of VDR in human LX2 cells assessed as inhibition of TGFbeta1-induced collagen 1 protein levels at 100 nM after 24 hrs by Western blot analysis; type: cell-based
Procedure, shortened: as §3

[11] = Oral bioavailability in Sprague-Dawley rat at 20 mg/kg by HPLC analysis; type: ADME, organism-based; conditions: in vivo
Mus musculus [12] = test: Induction of serum calcium levels in CCL4-induced C57BL/6J mouse liver damage model at 20 ug/kg, po administered 5 times a week via gavage measured at 72 hrs post final CCl4 injection; type: organism-based; conditions: in vivo, 0.02 mg/kg
Procedure, shortened: as §2

Mus musculus [13] = test: Antifibrotic activity in C57BL/6J mouse model of CCl4-induced liver fibrosis assessed as reduction in collagen accumulation in liver at 20 ug/kg, po administered 5 times a week via gavage measured at 72 hrs post final CCl4 injection by hematoxylin-eosin staining based assay; type: functional, organism-based
Procedure, shortened: as §1

Mus musculus [14] = test: Antifibrotic activity in C57BL/6J mouse model of CCl4-induced liver fibrosis assessed as increase in CYP24A1 expression in liver at 20 ug/kg, po administered 5 times a week via gavage measured at 72 hrs post final CCl4 injection by Q-PCR analysis; type: functional, organism-based
Homo sapiens [15] = species on record: Homo sapiens; test: Inhibition of TGFbeta1-mediated alphaSMA expression in human LX2 cells at 100 nM after 24 hrs in presence of VDR siRNA by Western blot analysis; type: functional, cell-based
Procedure, shortened: (§4)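 LX-2 cells transfected with VDR-directed or scrambled siRNA (50 nM, Lipofectamine 2000), cultured 24 h, then treated 24 h with 100 nM compound, TGFβ1 (1 ng/mL), or both. VDR, α-SMA and collagen I measured by western blot (10% SDS-PAGE, PVDF).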

Mus musculus [16] = test: Antifibrotic activity in C57BL/6J mouse model of CCl4-induced liver fibrosis assessed as reduction in COL1A1 mRNA expression in liver at 20 ug/kg, po administered 5 times a week via gavage measured at 72 hrs post final CCl4 injection by Q-PCR analysis; type: functional, organism-based
Mus musculus [17] = test: Antifibrotic activity in C57BL/6J mouse model of CCl4-induced liver fibrosis assessed as decrease in alpha-SMA expression in liver at 20 ug/kg, po administered 5 times a week via gavage measured at 72 hrs post final CCl4 injection by Q-PCR analysis; type: functional, organism-based
Mus musculus [18] = test: Antifibrotic activity in C57BL6/J mouse model of CCl4-induced liver fibrosis assessed as reduction in collagen accumulation in liver at 20 ug/kg, po administered 5 times a week via gavage measured at 72 hrs post final CCl4 injection by Masson's trichrome-staining based assay; type: functional, organism-based; conditions: C57BL/6J
Procedure, shortened: as §1

Homo sapiens [19] = species on record: Homo sapiens; test: Inhibition of TGFbeta1-mediated collagen-1 activation in human LX2 cells at 100 nM after 24 hrs in presence of VDR siRNA by Western blot analysis; type: functional, cell-based
Procedure, shortened: as §4

[20] = target: T1, Vitamin D3 receptor (Homo sapiens); test: Agonist activity at VDR in human LX2 cells assessed as upregulation of TGFbeta1-induced CYP24A1 mRNA expression after 24 hrs by Q-PCR method; type: cell-based
Mus musculus [21] = test: Effect on Trpv6 mRNA expression in CCL4-induced C57BL/6J mouse liver damage model at 20 ug/kg, po via gavage measured on day 3 and 7 by Q-PCR analysis; type: ADME, organism-based; conditions: in vivo, 0.02 mg/kg
Mus musculus [22] = test: Antifibrotic activity in C57BL/6J mouse model of CCl4-induced liver fibrosis assessed as decrease in alpha-SMA expression in liver at 20 ug/kg, po administered 5 times a week via gavage measured at 72 hrs post final CCl4 injection by IHC-staining based assay; type: functional, organism-based
[23] = Half life in Sprague-Dawley rat at 20 mg/kg, po by HPLC analysis; type: ADME, organism-based; conditions: in vivo

CCn1c(C(=O)NCC(C)(C)O)ccc1C(CC)(CC)c1ccc(OCC(O)CO)c(C)c1 (stereo unspecified)
collagen-1 synthesis inhibition relative to 1,25(OH)2D3 (%) [1]: 150%
inhibition [2]: inactive
Activity [3]: Dose-dependent effect
Activity [4]: 43%

C=C1/C(=C\C=C2/CCC[C@]3(C)[C@@H]([C@H](C)/C=C/[C@@H](O)C4CC4)CC[C@@H]23)C[C@@H](O)C[C@@H]1O
Activity (Mus musculus [5]): Active
collagen-1 synthesis inhibition relative to 1,25(OH)2D3 (%) [1]: 95%
Activity (Mus musculus [6]): Active
Activity (Mus musculus [7]): Active
Activity (Mus musculus [8]): Active
Activity [4]: 93%

CCn1c(C(=O)NCC(F)(F)F)ccc1C(CC)(CC)c1ccc(OCC(O)CO)c(C)c1 (stereo unspecified)
collagen-1 synthesis inhibition relative to 1,25(OH)2D3 (%) [1]: 135%
Activity [4]: 37%

CCn1cc(C(CC)(CC)c2ccc(OC(=O)CCC(=O)O)c(C)c2)cc1C(=O)NCC(C)(C)O
collagen-1 synthesis inhibition relative to 1,25(OH)2D3 (%) [1]: 80%
Activity [4]: 30%

CCCCCNC(=O)c1ccc(C(CC)(CC)c2ccc(OCC(O)CO)c(C)c2)n1CC (stereo unspecified)
collagen-1 synthesis inhibition relative to 1,25(OH)2D3 (%) [1]: 70%
Activity [4]: 21%

CCn1c(C(=O)NCC2CC2)ccc1C(CC)(CC)c1ccc(OCC(O)CO)c(C)c1 (stereo unspecified)
collagen-1 synthesis inhibition relative to 1,25(OH)2D3 (%) [1]: 71%
Activity [4]: 27%

CCn1cc(C(CC)(CC)c2ccc(OCC(O)CO)c(C)c2)cc1C(=O)NCC(F)(F)F (stereo unspecified)
collagen-1 synthesis inhibition relative to 1,25(OH)2D3 (%) [1]: 133%
inhibition [9]: Active
inhibition [10]: Active
Activity [3]: Dose-dependent effect
Activity [4]: 39%

CCn1cc(C(CC)(CC)c2ccc(OCC(O)CO)c(C)c2)cc1C(=O)NCC(C)(C)O (stereo unspecified)
bioavailability [11]: 29.3%
Activity (Mus musculus [12]): Non-Toxic
Activity (Mus musculus [5]): Active
Activity (Mus musculus [6]): Active
Activity (Mus musculus [13]): Active
Activity (Mus musculus [14]): Active
Activity (Mus musculus [7]): Active
inhibition (Homo sapiens [15]): inactive
Activity (Mus musculus [16]): Active
inhibition [9]: Active
inhibition [10]: Active
Activity (Mus musculus [17]): Active
Activity (Mus musculus [8]): Active
inhibition [2]: Active
Activity (Mus musculus [18]): Active
Activity [3]: Dose-dependent effect
inhibition (Homo sapiens [19]): inactive
Activity [20]: Active
Activity (Mus musculus [21]): Non-Toxic
Activity (Mus musculus [22]): Active
Activity [4]: 62%
half-life [23]: 6.57 h

CCn1cc(C(CC)(CC)c2ccc(OC(=O)CCN)c(C)c2)cc1C(=O)NCC(C)(C)O
collagen-1 synthesis inhibition relative to 1,25(OH)2D3 (%) [1]: 66%
Activity [4]: 22%

C=C1/C(=C\C=C2/CCC[C@]3(C)[C@@H]([C@H](C)CCCC(C)(C)O)CC[C@@H]23)C[C@@H](O)C[C@@H]1O [CALCITRIOL]
bioavailability [11]: 30.8%
Activity (Mus musculus [5]): Active
Activity (Mus musculus [6]): Active
Activity (Mus musculus [7]): Active
Activity (Mus musculus [8]): Active
half-life [23]: 7.55 h

CCn1cc(C(CC)(CC)c2ccc(OC(=O)[C@H](C)N)c(C)c2)cc1C(=O)NCC(C)(C)O
collagen-1 synthesis inhibition relative to 1,25(OH)2D3 (%) [1]: 73%
Activity [4]: 20%

CCn1cc(C(CC)(CC)c2ccc(OCCCC(=O)O)c(C)c2)cc1C(=O)NCC(C)(C)O
collagen-1 synthesis inhibition relative to 1,25(OH)2D3 (%) [1]: 112%
Activity [4]: 32%

CCCCCNC(=O)c1cc(C(CC)(CC)c2ccc(OCC(O)CO)c(C)c2)cn1CC (stereo unspecified)
collagen-1 synthesis inhibition relative to 1,25(OH)2D3 (%) [1]: 51%
Activity [4]: 16%

CCn1c(C(=O)NCC(C)(C)C)ccc1C(CC)(CC)c1ccc(OCC(O)CO)c(C)c1 (stereo unspecified)
inhibition [2]: inactive
Activity [3]: Dose-dependent effect
Activity [4]: 45%

CCn1cc(C(CC)(CC)c2ccc(OCCCCC(=O)O)c(C)c2)cc1C(=O)NCC(C)(C)O
collagen-1 synthesis inhibition relative to 1,25(OH)2D3 (%) [1]: 90%
Activity [4]: 30%

CCn1cc(C(CC)(CC)c2ccc(OCC(O)CO)c(C)c2)cc1C(=O)NCC(C)(C)C (stereo unspecified)
collagen-1 synthesis inhibition relative to 1,25(OH)2D3 (%) [1]: 119%
Activity [4]: 31%
